Data reported in ChEMBL document CHEMBL1137015, “Improved, selective, human intestinal carboxylesterase inhibitors designed to modulate 7-ethyl-10-[4-(1-piperidino)-1-piperidino]carbonyloxycamptothecin (Irinotecan; CPT-11) toxicity” (J Med Chem, 2009).
Activity calls are given as the source filed them.

Columns and labels:
[1] = target: Acetylcholinesterase (Homo sapiens) (UniProt P22303); assay: Inhibition of human AchE using acetylthiocholine as substrate by spectrophotometric multiwell plate assay
[2] = Inhibition of human intestinal CE-mediated O-nitrophenyl acetate hydrolysis by spectrophotometry
Outline: (§1)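 Enzyme activity read spectrophotometrically as release of o-nitrophenol from o-nitrophenyl acetate across increasing inhibitor concentrations. Inhibitors were freshly dissolved in DMSO, typically as 10mM stocks. Fractional inhibition was plotted against inhibitor concentration and fitted to a partial-inhibition equation including Ks, α and β. Inhibition mode was chosen by Akaike's information criteria, and Ki was taken from the best-fit model.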

[3] = target: Cholinesterase (Homo sapiens) (UniProt P06276); assay: Inhibition of human BchE using butyrylthiocholine as substrate by spectrophotometric multiwell plate assay
Liver carboxylesterase 1 = target: T1, Liver carboxylesterase 1 (Homo sapiens, UniProt P23141); assay: Inhibition of human liver CE1-mediated O-nitrophenyl acetate hydrolysis by spectrophotometry; outline: as §1
T1 sequence (P23141 whole entry): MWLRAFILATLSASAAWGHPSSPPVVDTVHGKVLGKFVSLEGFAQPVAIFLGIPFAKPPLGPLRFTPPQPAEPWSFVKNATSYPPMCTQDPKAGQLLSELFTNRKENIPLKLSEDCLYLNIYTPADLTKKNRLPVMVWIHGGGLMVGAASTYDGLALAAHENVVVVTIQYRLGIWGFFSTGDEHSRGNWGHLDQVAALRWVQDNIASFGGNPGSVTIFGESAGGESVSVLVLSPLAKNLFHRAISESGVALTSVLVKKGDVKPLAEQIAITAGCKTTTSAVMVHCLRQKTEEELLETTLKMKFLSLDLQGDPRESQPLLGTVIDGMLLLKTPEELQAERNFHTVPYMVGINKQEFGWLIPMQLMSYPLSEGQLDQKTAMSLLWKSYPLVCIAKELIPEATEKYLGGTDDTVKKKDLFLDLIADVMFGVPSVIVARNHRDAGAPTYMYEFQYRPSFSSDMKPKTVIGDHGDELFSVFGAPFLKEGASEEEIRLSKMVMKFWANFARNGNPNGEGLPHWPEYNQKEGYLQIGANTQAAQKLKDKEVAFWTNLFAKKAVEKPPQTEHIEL

[4] = Inhibition of human intestinal CE-mediated irinotecan hydrolysis
Outline: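 Human intestinal CE (25 U per reaction; 1 U converts 1 nmole o-nitrophenyl acetate/min) with 20µM CPT-11 in 50mM Hepes pH7.4, inhibitor 1nM to 100µM. Incubated 37°C for 5 min, stopped with cold acidified methanol, centrifuged. SN-38 measured by reverse phase HPLC. Fractional inhibition fitted to partial inhibition equation, model chosen by Akaike's criteria, Ki from best fit.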

Sequence of Cholinesterase (Homo sapiens) (P06276 whole entry): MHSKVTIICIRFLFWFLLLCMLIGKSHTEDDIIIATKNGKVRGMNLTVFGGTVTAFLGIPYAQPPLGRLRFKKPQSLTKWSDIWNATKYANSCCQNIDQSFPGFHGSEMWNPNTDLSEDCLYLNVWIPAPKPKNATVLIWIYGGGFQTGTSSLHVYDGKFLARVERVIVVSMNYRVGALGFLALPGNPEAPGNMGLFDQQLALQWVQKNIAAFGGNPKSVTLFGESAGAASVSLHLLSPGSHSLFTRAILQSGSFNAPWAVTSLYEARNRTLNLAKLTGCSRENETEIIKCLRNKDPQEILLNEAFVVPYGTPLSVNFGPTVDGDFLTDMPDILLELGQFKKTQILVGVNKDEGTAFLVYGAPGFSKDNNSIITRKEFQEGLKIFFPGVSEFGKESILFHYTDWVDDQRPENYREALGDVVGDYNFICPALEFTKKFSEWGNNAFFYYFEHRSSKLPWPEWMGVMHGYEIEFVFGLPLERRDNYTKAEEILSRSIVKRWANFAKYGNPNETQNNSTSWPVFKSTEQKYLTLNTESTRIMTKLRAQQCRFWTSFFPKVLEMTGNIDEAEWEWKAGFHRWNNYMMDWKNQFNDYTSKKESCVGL
Sequence of Acetylcholinesterase (Homo sapiens) (P22303 whole entry): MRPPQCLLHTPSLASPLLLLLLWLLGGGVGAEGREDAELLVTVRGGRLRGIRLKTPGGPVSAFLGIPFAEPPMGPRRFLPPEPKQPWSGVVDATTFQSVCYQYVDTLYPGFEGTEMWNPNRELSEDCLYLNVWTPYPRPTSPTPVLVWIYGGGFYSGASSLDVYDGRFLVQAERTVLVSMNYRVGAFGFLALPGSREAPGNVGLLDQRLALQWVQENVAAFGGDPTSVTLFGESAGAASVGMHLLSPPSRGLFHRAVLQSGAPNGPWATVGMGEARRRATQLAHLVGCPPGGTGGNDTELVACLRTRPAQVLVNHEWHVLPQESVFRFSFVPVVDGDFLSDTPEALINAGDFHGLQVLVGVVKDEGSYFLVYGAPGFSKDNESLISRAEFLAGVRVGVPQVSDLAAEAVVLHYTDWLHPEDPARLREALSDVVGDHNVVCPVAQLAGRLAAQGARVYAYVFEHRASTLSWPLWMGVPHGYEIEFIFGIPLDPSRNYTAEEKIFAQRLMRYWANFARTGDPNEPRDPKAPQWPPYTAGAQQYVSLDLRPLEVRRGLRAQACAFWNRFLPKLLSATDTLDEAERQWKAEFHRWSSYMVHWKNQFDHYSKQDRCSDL

| Structure (SMILES) | Activity [1] | Ki [2] [µM] | Activity [3] | Ki (Liver carboxylesterase 1) [µM] | Ki [4] [µM] |
| --- | --- | --- | --- | --- | --- |
| O=S(=O)(Nc1ccc(NS(=O)(=O)c2ccc(F)cc2)cc1)c1ccc(F)cc1 | inactive | 0.355 | inactive | > 100 | 0.079 |
| O=S(=O)(Nc1ccc(NS(=O)(=O)c2ccc(Br)cc2)cc1)c1ccc(Br)cc1 | inactive | 0.0852 | inactive | > 100 | 0.044 |
| O=S(=O)(Nc1ccc(NS(=O)(=O)c2cccc(Br)c2)cc1)c1cccc(Br)c1 | inactive | 0.067 | inactive | > 100 | 0.121 |
| O=S(=O)(Nc1ccc(NS(=O)(=O)c2cc(F)c(F)c(F)c2)cc1)c1cc(F)c(F)c(F)c1 | inactive | 0.21 | inactive | > 100 | 0.192 |
| O=S(=O)(Nc1ccc(NS(=O)(=O)c2cccc(F)c2)cc1)c1cccc(F)c1 | inactive | 0.248 | inactive | > 100 | 0.152 |
| O=S(=O)(Nc1ccc2c(c1)Cc1cc(NS(=O)(=O)c3cccc(Br)c3)ccc1-2)c1cccc(Br)c1 | inactive | 0.0212 | inactive | > 100 | 0.0397 |
| Cc1c(C)c(NS(=O)(=O)c2ccc(F)cc2)c(C)c(C)c1NS(=O)(=O)c1ccc(F)cc1 | inactive | > 100 | inactive | > 100 | > 100 |
| O=S(=O)(Nc1ccc(NS(=O)(=O)c2c(F)cccc2F)cc1)c1c(F)cccc1F | inactive | 5.26 | inactive | > 100 | > 100 |
| Cc1c(C)c(NS(=O)(=O)c2ccc(Br)cc2)c(C)c(C)c1NS(=O)(=O)c1ccc(Br)cc1 | inactive | 3.24 | inactive | > 100 | > 100 |
| O=S(=O)(Nc1ccc2c(c1)Cc1cc(NS(=O)(=O)c3ccccc3)ccc1-2)c1ccccc1 | inactive | 0.0908 | inactive | > 100 | 0.0847 |
| O=S(=O)(Nc1ccc2c(c1)Cc1cc(NS(=O)(=O)c3cccc(Cl)c3)ccc1-2)c1cccc(Cl)c1 | inactive | 0.0139 | inactive | > 100 | 0.0528 |
| O=S(=O)(Nc1c(F)c(F)c(NS(=O)(=O)c2ccc(Br)cc2)c(F)c1F)c1ccc(Br)cc1 | inactive | 0.0234 | inactive | > 100 | 0.028 |
| O=S(=O)(Nc1ccc2c(c1)Cc1cc(NS(=O)(=O)c3cc(F)c(F)c(F)c3)ccc1-2)c1cc(F)c(F)c(F)c1 | inactive | 0.0186 | inactive | > 100 | 0.0581 |
| O=S(=O)(Nc1ccc2c(c1)Cc1cc(NS(=O)(=O)c3ccc(Cl)cc3)ccc1-2)c1ccc(Cl)cc1 | inactive | 0.0235 | inactive | > 100 | 0.0377 |
| Cc1c(C)c(NS(=O)(=O)c2cc(Cl)cc(Cl)c2)c(C)c(C)c1NS(=O)(=O)c1cc(Cl)cc(Cl)c1 | inactive | 2.6 | inactive | > 100 | > 100 |
| O=S(=O)(Nc1ccc(NS(=O)(=O)c2cccc(Cl)c2)cc1)c1cccc(Cl)c1 | inactive | 0.074 | inactive | > 100 | 0.062 |
| O=S(=O)(Nc1c(Cl)c(Cl)c(NS(=O)(=O)c2ccccc2)c(Cl)c1Cl)c1ccccc1 | inactive | 0.451 | inactive |  | > 100 |
